Experimental data taken from ChEMBL document CHEMBL1133641, “A new class of potential chloroquine-resistance reversal agents for Plasmodia: syntheses and biological evaluation of 1-(3'-diethylaminopropyl)-3-(substituted phenylmethylene)pyrrolidines” (2000).
The source made the active and inactive calls. The calls are words filed in the database; no cut-off is given here.

Columns and labels:
[1] = tested on: Plasmodium yoelii nigeriensis; assay: In Vitro inhibition of Heme Oxygenase in Cell-free parasite Plasmodium yoelii at concentration 50 uM; assay type: functional
Method in brief: (§1)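 Heme oxygenase activity was measured as bilirubin formation in a post-mitochondrial fraction. The parasite enzyme came from cell-free P. yoelii, isolated from infected blood by density gradient centrifugation and saponin lysis. The host enzyme came from infected liver. Compounds were tested at 10–100 µM and preincubated for 10 min before the reaction was started.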

[2] = tested on: Plasmodium yoelii nigeriensis; assay: In Vitro evaluation on percentage inhibition in Heme Oxygenase at concentration 100 (uM) of Cell-free parasite Plasmodium yoelii; assay type: functional; method in brief: as §1
[3] = tested on: Plasmodium yoelii nigeriensis; assay: Inhibition of heme oxygenase in Plasmodium yoelii nigeriensis isolated from infected mice (Mus musculus) (oral); NI denotes no inhibition; assay type: functional, organism-based
Method in brief: (§2)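 Swiss albino mice carried P. yoelii nigeriensis tolerant to CQ up to 120 mg/kg. They received compound orally at 15 mg/kg body wt for 5 days. Parasites were then isolated from blood by density gradient centrifugation and saponin lysis, and enzyme inhibition was measured as percent inhibition.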

[4] = target: T1, Glutathione S-transferase (Plasmodium yoelii yoelii) (UniProt Q7REH6); assay: Inhibition of Glutathione S-transferase in Plasmodium yoelii nigeriensis isolated from infected mice (Mus musculus) (oral); NI denotes nil inhibition; method in brief: as §2
T1 sequence (whole entry): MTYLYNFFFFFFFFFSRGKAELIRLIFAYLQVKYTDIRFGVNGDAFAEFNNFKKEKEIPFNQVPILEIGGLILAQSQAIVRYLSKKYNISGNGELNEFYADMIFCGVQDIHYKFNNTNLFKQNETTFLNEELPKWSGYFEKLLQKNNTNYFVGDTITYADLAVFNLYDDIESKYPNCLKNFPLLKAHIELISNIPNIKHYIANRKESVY

[5] = species on record: Mus musculus; assay: In Vitro inhibition of Heme Oxygenase in Plasmodium yoelii (host) at concentration 10 uM; assay type: functional; method in brief: as §1
[6] = species on record: Mus musculus; assay: In Vitro inhibition of Heme Oxygenase in Plasmodium yoelii (host) at concentration 100 uM; assay type: functional
Method in brief: (§3)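 In vitro heme oxygenase, cell-free: post-mitochondrial fractions of P. yoelii parasites and of infected host liver. Test compounds at 10-100 µM were preincubated 10 min in the assay system before the enzyme reaction started. Activity was followed as bilirubin formation and expressed as % inhibition.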

[7] = tested on: Plasmodium yoelii nigeriensis; assay: In Vitro inhibition of Heme Oxygenase in Cell-free parasite Plasmodium yoelii at concentration 10 uM; assay type: functional; method in brief: as §1
[8] = species on record: Mus musculus; assay: In Vitro inhibition of Heme Oxygenase in Plasmodium yoelii (host) at concentration 50 uM; assay type: functional; method in brief: as §3
[9] = tested on: Plasmodium yoelii nigeriensis; assay: In Vitro inhibition of Heme Oxygenase in Cell-free parasite Plasmodium yoelii at concentration 100 uM; assay type: functional; method in brief: as §1
[10] = tested on: Plasmodium yoelii nigeriensis; assay: In Vitro inhibition of Heme Oxygenase in Cell-free parasite Plasmodium yoelii at concentration 50 uM;NI denotes nil inhibition; assay type: functional; method in brief: as §1
[11] = tested on: Plasmodium yoelii nigeriensis; assay: In Vitro inhibition of Heme Oxygenase in Cell-free parasite Plasmodium yoelii at concentration 10 uM;NI denotes nil inhibition; assay type: functional; method in brief: as §1
[12] = target: T1, Glutathione S-transferase (Plasmodium yoelii yoelii); assay: Inhibition of Glutathione S-transferase in Plasmodium yoelii nigeriensis isolated from infected mice (Mus musculus) (oral); conditions: concentration not given here; method in brief: as §2
[13] = tested on: Plasmodium yoelii nigeriensis; assay: In Vitro inhibition of Heme Oxygenase in Cell-free parasite Plasmodium yoelii at concentration 100 uM;NI denotes nil inhibition; assay type: functional; method in brief: as §1
[14] = tested on: Plasmodium yoelii nigeriensis; assay: Inhibition of heme oxygenase in Plasmodium yoelii nigeriensis isolated from infected mice (Mus musculus) (oral); assay type: functional; method in brief: as §2
[15] = In Vitro evaluation on percentage inhibition in Heme Oxygenase at concentration 100 (uM) of infected host; method in brief: as §1
[16] = In Vitro evaluation on percentage inhibition in Heme Oxygenase at concentration 50(uM) of infected host; method in brief: as §1
[17] = In Vitro evaluation on percentage inhibition in Heme Oxygenase at concentration 10 (uM)of infected host; method in brief: as §1
[18] = tested on: Plasmodium yoelii nigeriensis; assay: Inhibition of heme oxygenase in Plasmodium yoelii nigeriensis isolated from infected mice (Mus musculus) (oral); NI denotes nil inhibition; assay type: functional, organism-based; method in brief: as §2
[19] = tested on: Plasmodium yoelii nigeriensis; assay: In Vitro inhibition of Heme Oxygenase in Cell-free parasite Plasmodium yoelii at concentration 50 uM; NI denotes nil inhibition; assay type: functional; method in brief: as §1

CN(C)CCCN1c2ccccc2Sc2ccc(Cl)cc21
inhibition [1]: 85%
inhibition [2]: 100%

CCN(CC)CCCN1CC/C(=C\c2ccc(OCc3ccccc3)cc2)C1
inhibition [1]: 37%
NI [3]: inactive
NI [4]: No inhibition
inhibition [5]: 24%
inhibition [6]: 69%
inhibition [7]: 28%
inhibition [8]: 63%
inhibition [9]: 64%

CCN(CC)CCCN1CC/C(=C\c2ccc(OCCN3CCCC3)cc2)C1
NI [10]: No inhibition
inhibition [1]: 100%
NI [11]: No inhibition
inhibition [12]: 90%
NI [13]: No inhibition
Inhibition [14]: 79%
inhibition [7]: 100%
inhibition [9]: 100%

CCN(CC)CCCN1CC/C(=C\c2ccccc2)C1
inhibition [15]: 65%
inhibition [16]: 65%
inhibition [1]: 64%
NI [3]: inactive
NI [4]: No inhibition
inhibition [7]: 52%
inhibition [17]: 10%
inhibition [9]: 82%

CCN(CC)CCCN1CC/C(=C\c2ccc3c(c2)OCO3)C1
inhibition [1]: 100%
NI [11]: No inhibition
inhibition [12]: 10%
NI [13]: No inhibition
inhibition [7]: 100%
NI [18]: No inhibition
NI [19]: No inhibition
inhibition [9]: 100%
